We go through 9 compounds from ChEMBL document CHEMBL3091364, “Benzyloxybenzylammonium chlorides: Simple amine salts that display anticonvulsant activity” (Bioorg Med Chem, 2013).

Active and inactive are the calls of the source. The calls are words filed in the database; no cut-off is given here.

Series [1] deals with Mus musculus. In words: Anticonvulsant activity in ip dosed albino CF-1 mouse assessed as protection against 6 Hz psychomotor seizure measured at 0.25 to 4 hrs. The class given is functional. Conditions: albino CF-1, ip. The gist of the method:
(§1)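 Screened under the NINDS ASP in male albino Carworth Farms No. 1 mice (ip) or male albino Sprague-Dawley rats (ip or po), using MES, 6 Hz (32 mA) and subcutaneous pentylenetetrazol seizure tests. Initial qualitative tests used preset doses (e.g., 30, 50, 100 mg/kg). ED50 values with 95% confidence intervals came from dose–response data collected at the time of peak effect.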

Series [2] concerns the target T1, Alpha-1A adrenergic receptor (Homo sapiens) (UniProt P35348).
T1 sequence (whole entry): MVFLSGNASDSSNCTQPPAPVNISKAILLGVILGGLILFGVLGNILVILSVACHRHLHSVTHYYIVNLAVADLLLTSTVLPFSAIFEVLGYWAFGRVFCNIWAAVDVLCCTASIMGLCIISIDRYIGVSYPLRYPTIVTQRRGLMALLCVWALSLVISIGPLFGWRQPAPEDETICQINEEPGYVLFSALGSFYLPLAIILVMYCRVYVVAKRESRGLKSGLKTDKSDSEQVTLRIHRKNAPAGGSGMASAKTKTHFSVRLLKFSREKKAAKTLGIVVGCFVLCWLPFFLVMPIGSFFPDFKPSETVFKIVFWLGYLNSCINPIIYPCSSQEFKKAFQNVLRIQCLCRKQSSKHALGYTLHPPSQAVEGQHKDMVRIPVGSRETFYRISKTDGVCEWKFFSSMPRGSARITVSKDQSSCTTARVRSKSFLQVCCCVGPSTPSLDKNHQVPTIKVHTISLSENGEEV
In words: Inhibition of adrenergic alpha-1A receptor (unknown origin) at 10 uM relative to control.

For series [3], the species on record is Rattus norvegicus. In words: Induction of Na+ channel slow inactivation in rat embryonic cortical neurons at 10 uM by whole-cell voltage clamp assay.
The species entered for series [4] is Rattus norvegicus. In words: Inhibition of Na+ channel in rat embryonic cortical neurons assessed as frequency-dependent decrease in current amplitude at 10 uM at -80 mV holding potential by whole-cell voltage clamp assay.
Series [5] has as its system Mus musculus. In words: Anticonvulsant activity in ip dosed albino CF-1 mouse assessed as protection against subcutaneous metrazol-induced seizure measured at 0.25 hrs. The class given is functional. As to conditions: albino CF-1, 0.25 h. Summed up: as §1
Series [6] has as its target T2, 5-hydroxytryptamine receptor 3A (Homo sapiens) (UniProt P46098).
T2 sequence (whole entry): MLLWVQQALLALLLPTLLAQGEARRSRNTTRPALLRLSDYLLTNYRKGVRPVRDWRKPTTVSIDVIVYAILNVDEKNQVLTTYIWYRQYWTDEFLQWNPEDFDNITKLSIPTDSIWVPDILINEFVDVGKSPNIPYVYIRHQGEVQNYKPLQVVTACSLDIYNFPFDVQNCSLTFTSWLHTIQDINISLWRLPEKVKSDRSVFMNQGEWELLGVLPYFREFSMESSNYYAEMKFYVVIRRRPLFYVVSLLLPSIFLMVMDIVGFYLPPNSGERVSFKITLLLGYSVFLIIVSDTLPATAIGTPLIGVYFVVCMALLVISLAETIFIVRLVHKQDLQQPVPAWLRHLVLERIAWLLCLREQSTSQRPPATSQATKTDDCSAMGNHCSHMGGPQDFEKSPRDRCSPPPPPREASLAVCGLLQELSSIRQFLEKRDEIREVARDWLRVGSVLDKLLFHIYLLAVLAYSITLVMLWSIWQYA
In words: Inhibition of 5-HT3 receptor (unknown origin) at 10 uM relative to control.

Series [7] concerns the target T3, Alpha-1D adrenergic receptor (Homo sapiens) (UniProt P25100).
T3 sequence (whole entry): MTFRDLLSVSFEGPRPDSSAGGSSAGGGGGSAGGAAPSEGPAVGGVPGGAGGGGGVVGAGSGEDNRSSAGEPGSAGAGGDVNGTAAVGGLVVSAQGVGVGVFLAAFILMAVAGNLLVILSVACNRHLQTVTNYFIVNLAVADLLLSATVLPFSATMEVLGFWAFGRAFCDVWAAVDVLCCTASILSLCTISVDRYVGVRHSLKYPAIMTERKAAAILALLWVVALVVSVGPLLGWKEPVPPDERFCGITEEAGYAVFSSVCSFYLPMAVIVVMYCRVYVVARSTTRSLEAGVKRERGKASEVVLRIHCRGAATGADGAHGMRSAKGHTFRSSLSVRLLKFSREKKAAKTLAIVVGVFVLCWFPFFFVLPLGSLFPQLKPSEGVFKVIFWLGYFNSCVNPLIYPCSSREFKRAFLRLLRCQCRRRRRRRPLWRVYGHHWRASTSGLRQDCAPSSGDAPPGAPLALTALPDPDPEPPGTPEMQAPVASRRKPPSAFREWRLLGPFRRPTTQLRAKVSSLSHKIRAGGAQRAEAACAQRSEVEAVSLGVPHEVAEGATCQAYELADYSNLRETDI
In words: Inhibition of adrenergic alpha-1D receptor (unknown origin) at 10 uM relative to control.

Series [8] in a line: Toxicity in ip dosed albino Sprague-Dawley rat assessed as behavioral changes measured at 0.5 hrs. As to conditions: in vivo. Type of series: organism-based. The gist of the method:
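Male albino Sprague-Dawley rats given compound intraperitoneally or orally (NINDS ASP); neurological impairment judged from behavioral toxicity effects. Preset screening doses (e.g., 30 mg/kg); for adequately active compounds, TD50 (mg/kg, 95% confidence intervals) derived from dose–effect data at time of peak effect.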

The target in series [9] is D(2) dopamine receptor (Homo sapiens) (UniProt P14416). In words: Inhibition of dopaminergic D2 receptor (unknown origin) at 10 uM relative to control.
D(2) dopamine receptor (Homo sapiens), sequence (P14416 whole entry): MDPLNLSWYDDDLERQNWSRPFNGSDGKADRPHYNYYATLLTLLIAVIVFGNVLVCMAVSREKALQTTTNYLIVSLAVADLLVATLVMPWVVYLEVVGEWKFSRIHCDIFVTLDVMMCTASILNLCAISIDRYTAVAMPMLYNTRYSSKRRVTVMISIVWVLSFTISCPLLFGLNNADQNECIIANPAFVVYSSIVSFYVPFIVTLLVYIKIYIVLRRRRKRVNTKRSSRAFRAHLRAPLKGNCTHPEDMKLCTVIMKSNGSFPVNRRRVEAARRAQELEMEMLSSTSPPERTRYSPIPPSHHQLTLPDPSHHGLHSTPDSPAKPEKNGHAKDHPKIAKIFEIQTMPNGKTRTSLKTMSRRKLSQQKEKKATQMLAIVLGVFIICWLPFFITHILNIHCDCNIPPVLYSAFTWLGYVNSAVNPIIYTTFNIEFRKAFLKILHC
Series [10] concerns the target 5-hydroxytryptamine receptor 1E (Homo sapiens) (UniProt P28566). In words: Inhibition of 5-HT1E receptor (unknown origin) at 10 uM relative to control.
Series [11] in a line: Toxicity in ip dosed albino CF-1 mouse assessed as neurological impairment measured at 0.25 to 4 hrs by rotorod test. Conditions: in vivo. Type of series: organism-based. Summed up: (§2)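 Male albino Carworth Farms No. 1 mice dosed intraperitoneally under the NINDS Anticonvulsant Screening Program; neurological impairment scored by rotorod test. Qualitative screens used preset doses (e.g., 30, 100 mg/kg); where activity was sufficient, dose–response curves were run at time of peak effect to give TD50 in mg/kg with 95% confidence intervals.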
Background: Falling from the rotarod earlier than controls is read as motor impairment.

In series [12] the test system is Rattus norvegicus. In words: Anticonvulsant activity in ip dosed albino Sprague-Dawley rat assessed as protection against maximal electroshock-induced seizures measured at 0.25 to 4 hrs. Type of series: functional. The gist of the method:
as §1
(In the maximal electroshock model the usual endpoint is tonic extension of the hind limbs.)

Series [13] is described as follows: Toxicity in ip dosed albino CF-1 mouse assessed as neurological impairment measured at 0.5 to 2 hrs by rotorod test. As to conditions: in vivo. The class given is organism-based. The gist of the method: as §2
Series [14] has as its system Mus musculus. In words: Anticonvulsant activity in ip dosed albino CF-1 mouse assessed as protection against 6 Hz psychomotor seizure measured at 0.5 hrs. The class given is functional. As to conditions: albino CF-1, ip. The gist of the method:
as §1

For series [15], the system named is Mus musculus. In words: Anticonvulsant activity in ip dosed albino CF-1 mouse assessed as protection against 6 Hz psychomotor seizure measured at 1 hr. The class given is functional. Conditions: albino CF-1, ip. The gist of the method:
as §1

Series [16] concerns Mus musculus. In words: Anticonvulsant activity in ip dosed albino CF-1 mouse assessed as protection against 6 Hz psychomotor seizure measured at 2 hrs. As to conditions: albino CF-1, ip. Type of series: functional. Summed up:
as §1

In series [17] the test system is Mus musculus. In words: Anticonvulsant activity in corneally kindled mouse assessed as protection against seizure at 78 mg/kg, ip. The class given is functional, organism-based. Further details: dose 78 mg/kg. The gist of the method:
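Corneally kindled mouse seizure model with ip dosing. Protection was scored in 4 animals, and the average seizure score was recorded.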

5-hydroxytryptamine receptor 1E (Homo sapiens), sequence (P28566 whole entry): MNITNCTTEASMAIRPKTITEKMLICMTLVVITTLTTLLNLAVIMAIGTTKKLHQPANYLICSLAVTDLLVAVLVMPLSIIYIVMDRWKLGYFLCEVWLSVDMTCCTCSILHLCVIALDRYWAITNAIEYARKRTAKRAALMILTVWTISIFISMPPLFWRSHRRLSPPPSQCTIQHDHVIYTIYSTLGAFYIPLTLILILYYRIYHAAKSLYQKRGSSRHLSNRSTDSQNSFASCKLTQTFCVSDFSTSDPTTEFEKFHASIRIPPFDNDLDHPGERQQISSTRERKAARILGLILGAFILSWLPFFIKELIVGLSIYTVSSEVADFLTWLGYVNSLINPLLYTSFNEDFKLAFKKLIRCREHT

The ED50 is the dose at which the effect has come halfway, by size or by number of responders. In general, inhibition refers to the drop in the measured response relative to a control, in per cent. In general, TD50 refers to the dose at which the toxic effect under study appears in half of the subjects. As to `Cl.NCc1ccc(OCc2ccccc2OC(F)(F)F)cc1`, the 50% effective dose (ED50) was less than 100 mg/kg in series [1] and more than 80 mg/kg in series [5]. For the same compound, the inhibition in [2] is -9.7%; in [6] it was 10.4%; in series [7] it was 6.5%; in series [9] it was 12.7%; in series [10], -5.2%. The outcome in series [3] was Active. In addition, the inhibition result in [4] is “inactive”. Also, in series [8], the TD50 at 0.5 h is 81 mg/kg.
On to `Cl.NCc1ccc(OCc2ccc(F)cc2)cc1`, for which the ED50 in [1] is more than 100 mg/kg. The results for the inhibition in series [2], in series [6] and in series [7] were -7.5%, -4.2% and 0.2%, respectively. Moreover, the TD50 in series [11] is more than 100 mg/kg.
As for `Cl.NCc1ccc(OCc2cccc(F)c2)cc1`, the values for the ED50 in series [1] and in [12] were more than 50 mg/kg and more than 30 mg/kg, respectively. Besides, the inhibition was -9.1% in series [7] and 3.2% in series [9]. Besides, the TD50 in series [11] was more than 100 mg/kg.
Turning to `Cl.NCc1ccc(OCc2ccccc2)cc1`, in series [13], the TD50 was 100 mg/kg. Further, the results for the inhibition in series [2] and in series [9] were 12.8% and 12.4%, respectively. Besides, the figures for the ED50 in [12] and in series [14] were more than 30 mg/kg and 30 mg/kg, respectively.
With `Cl.NCc1ccc(OCc2cccc(OC(F)(F)F)c2)cc1`, the ED50 in [15] amounted to 50 mg/kg.
Consider `Cl.NCc1ccc(OCc2cccc(Cl)c2)cc1`, for which the ED50 was more than 180 mg/kg in series [5] and 78 mg/kg in [16]. In addition, the results for the inhibition in series [6] and in series [7] were 13.7% and -1.9%, respectively. The outcome in [17] was Active.
In the case of `Cl.NCc1ccc(OCc2ccc(Cl)cc2)cc1`, the inhibition is -9.4% in series [2], 23.1% in [6], -6.6% in [7] and 2.7% in series [10]. For the same compound, the ED50 in series [16] was less than 100 mg/kg; in [12], more than 30 mg/kg. The TD50 in series [11] is more than 100 mg/kg.
With `Cl.NCc1ccc(OCc2ccccc2F)cc1`, in [13], the TD50 is 100 mg/kg. In addition, the ED50 was more than 30 mg/kg in series [12] and 30 mg/kg in series [14]. Further, the inhibition in series [9] is 7.4%; in series [10], -6.6%.
With `Cl.NCc1ccc(OCc2ccc(OC(F)(F)F)cc2)cc1`, in series [16], the median effective dose (ED50) is 30 mg/kg. For the same compound, the TD50 in [11] was more than 100 mg/kg. For the same compound, the inhibition in series [9] was 5.3%; in [10] it was -6.9%.
